Data published in ChEMBL document CHEMBL4689842, “EUbOPEN Chemogenomics Library wave 1” (2021).
Values joined by “and” are separate entries in the source; they are usually repeats but may differ in a detail not shown here. Equal values may be shown once.

Tested on: HEK-293T
Test: Multiplex assay against HEK293T;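 on Population Tubulin-Different-Phenotype (%): share of the cells with healthy nuclei that show this phenotype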
Assay type: toxicity, cell-based
Settings: human
Procedure, shortened: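 With compound added, live cells were imaged on a CQ1 microscope at 37°C and 5% CO2; staining with Hoechst33342, BioTracker Green Microtubule Cytoskeleton Dye, MitoTracker Red and Annexin V Alexa Fluor 680 had been done at seeding. The CellPathfinder machine-learning gating scheme split cells into Hoechst high-intensity objects or normal cells, normal cells into healthy, pyknosed or fragmented nuclei, and pyknosed cells into mitotic or apoptotic. The tubulin, mitochondrial-mass and membrane-permeability phenotypes are per cents of healthy-nucleus cells.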

[1] = 12 h, 1 µM, compound concentration 1 uM, replicate 1
[2] = 12 h, 1 µM, compound concentration 1 uM, replicate 2
[3] = 12 h, 10 µM, compound concentration 10 uM, replicate 1
[4] = 12 h, 10 µM, compound concentration 10 uM, replicate 2
[5] = 24 h, 1 µM, compound concentration 1 uM, replicate 1
[6] = 24 h, 1 µM, compound concentration 1 uM, replicate 2
[7] = 24 h, 10 µM, compound concentration 10 uM, replicate 1
[8] = 24 h, 10 µM, compound concentration 10 uM, replicate 2
[9] = 48 h, 10 µM, compound concentration 10 uM, replicate 1
[10] = 48 h, 10 µM, compound concentration 10 uM, replicate 2

With COc1cc2nccc(Oc3ccc(NC(=O)Nc4cc(C)on4)c(Cl)c3)c2cc1OC.O the “Population Apoptotic (%)” value [1] was 28% and 23%, the “Population Fragmented Nuclei (%)” value [1] was 14% and the “Population Healthy Nuclei (%)” value [1] was 55% and 71%. For the same compound, the “Population Hoechst High Intensity Objects (%)” value [1] was 12% and 10%, the “Population Mitotic Cells (%)” value [1] was 72% and 76% and the “Population Normal (%)” value [1] was 87% and 89%. For the same compound, the “Population Pyknosed Nuclei (%)” value [1] was 30% and 14%, the “Total Cell Count” value [1] was 660 and 667 and the “Population Apoptotic (%)” value [2] was 18% and 12%. The “Population Fragmented Nuclei (%)” value [2] was 3% and 9%, the “Population Healthy Nuclei (%)” value [2] was 86% and the “Population Hoechst High Intensity Objects (%)” value [2] was 2%. For the same compound, the “Population Mitotic Cells (%)” value [2] was 81% and 87%, the “Population Normal (%)” value [2] was 97% and the “Population Pyknosed Nuclei (%)” value [2] was 10% and 4%. For the same compound, the “Total Cell Count” value [2] was 918 and 1845, the “Population Apoptotic (%)” value [3] was 82% and the “Population Fragmented Nuclei (%)” value [3] was 11%. The “Population Healthy Nuclei (%)” value [3] was 21%, the “Population Hoechst High Intensity Objects (%)” value [3] was 13% and the “Population Membrane Permeable-Phenotype (%)” value [3] was 2%. The “Population Mitochondria Different-Phenotype (%)” value [3] was 100%, the “Population Mitotic Cells (%)” value [3] was 17% and the “Population Normal (%)” value [3] was 86%. The “Population Tubulin-Different-Phenotype (%)” value [3] was 97%, the “Total Cell Count” value [3] was 260 and the “Population Apoptotic (%)” value [4] was 59%. The “Population Fragmented Nuclei (%)” value [4] was 3%, the “Population Healthy Nuclei (%)” value [4] was 30% and the “Population Hoechst High Intensity Objects (%)” value [4] was 1%. The “Population Membrane Permeable-Phenotype (%)” value [4] was 8%, the “Population Mitochondria Different-Phenotype (%)” value [4] was 88% and the “Population Mitotic Cells (%)” value [4] was 40%. For the same compound, the “Population Normal (%)” value [4] was 98%, the “Population Pyknosed Nuclei (%)” value [4] was 66% and the “Population Tubulin-Different-Phenotype (%)” value [4] was 94%. For the same compound, the “Total Cell Count” value [4] was 226, the “Population Apoptotic (%)” value [5] was 39% and 22% and the “Population Fragmented Nuclei (%)” value [5] was 14% and 17%. The “Population Healthy Nuclei (%)” value [5] was 63% and 74%, the “Population Hoechst High Intensity Objects (%)” value [5] was 11% and 8% and the “Population Membrane Permeable-Phenotype (%)” value [5] was 10%. For the same compound, the “Population Mitotic Cells (%)” value [5] was 60% and 77%, the “Population Normal (%)” value [5] was 88% and 92% and the “Population Pyknosed Nuclei (%)” value [5] was 22% and 8%. For the same compound, the “Total Cell Count” value [5] was 680 and 875, the “Population Healthy Nuclei (%)” value [6] was 89% and 68% and the “Population Hoechst High Intensity Objects (%)” value [6] was 4% and 3%. For the same compound, the “Population Membrane Permeable-Phenotype (%)” value [6] was 14% and 8%, the “Population Mitotic Cells (%)” value [6] was 81% and 95% and the “Population Normal (%)” value [6] was 95% and 96%. The “Population Apoptotic (%)” value [7] was 89%, the “Population Fragmented Nuclei (%)” value [7] was 12% and the “Population Healthy Nuclei (%)” value [7] was 30%. For the same compound, the “Population Hoechst High Intensity Objects (%)” value [7] was 14%, the “Population Membrane Permeable-Phenotype (%)” value [7] was 3% and the “Population Mitochondria Different-Phenotype (%)” value [7] was 100%. For the same compound, the “Population Mitotic Cells (%)” value [7] was 10%, the “Population Normal (%)” value [7] was 85% and the “Population Pyknosed Nuclei (%)” value [7] was 56%. The “Population Tubulin-Different-Phenotype (%)” value [7] was 100%, the “Total Cell Count” value [7] was 253 and the “Population Apoptotic (%)” value [8] was 76%. The “Population Fragmented Nuclei (%)” value [8] was 2%, the “Population Healthy Nuclei (%)” value [8] was 50% and the “Population Hoechst High Intensity Objects (%)” value [8] was 1%. The “Population Membrane Permeable-Phenotype (%)” value [8] was 2%, the “Population Mitochondria Different-Phenotype (%)” value [8] was 98% and the “Population Mitotic Cells (%)” value [8] was 23%. For the same compound, the “Population Normal (%)” value [8] was 98%, the “Population Pyknosed Nuclei (%)” value [8] was 47% and the “Population Tubulin-Different-Phenotype (%)” value [8] was 97%. The “Total Cell Count” value [8] was 258, the “Population Apoptotic (%)” value [9] was 73% and the “Population Fragmented Nuclei (%)” value [9] was 14%. For the same compound, the “Population Healthy Nuclei (%)” value [9] was 40%, the “Population Hoechst High Intensity Objects (%)” value [9] was 11% and the “Population Membrane Permeable-Phenotype (%)” value [9] was 2%. For the same compound, the “Population Mitochondria Different-Phenotype (%)” value [9] was 96%, the “Population Mitotic Cells (%)” value [9] was 26% and the “Population Normal (%)” value [9] was 88%. The “Population Pyknosed Nuclei (%)” value [9] was 45%, the “Population Tubulin-Different-Phenotype (%)” value [9] was 98% and the “Total Cell Count” value [9] was 272. The “Population Apoptotic (%)” value [10] was 83%, the “Population Fragmented Nuclei (%)” value [10] was 3% and the “Population Healthy Nuclei (%)” value [10] was 72%. The “Population Hoechst High Intensity Objects (%)” value [10] was 2%, the “Population Membrane Permeable-Phenotype (%)” value [10] was 1% and the “Population Mitochondria Different-Phenotype (%)” value [10] was 91%. For the same compound, the “Population Mitotic Cells (%)” value [10] was 16%, the “Population Normal (%)” value [10] was 97% and the “Population Pyknosed Nuclei (%)” value [10] was 23%. For the same compound, the “Total Cell Count” value [10] was 292.
